One experiment deals with Lolium perenne. Description: Inhibition of photosynthetic efficiency in Lolium perenne (perennial ryegrass) at 100 uM measured 24 hr post compound application. It counts as functional. In short, it runs like this:
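Greenhouse L. perenne sprayed 18 days after emergence (20 mM DMSO stock diluted into 0.05% Tween-20; vehicle-sprayed controls). Leaves dark-adapted 15 min, then excited with 3000 μmol photons m-2 s-1 red light (650 nm) from three LEDs. OJIP transients recorded at room temperature with a Handy PEA. PI(abs) and other parameters are shown on radar plots normalized to control.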

For experiment [1], the system named is Spinacia oleracea. Description: Effect on photosynthesis efficiency in Spinacia oleracea (spinach) leaves freshly lysed chloroplasts assessed as change in chlorophyll a fluorescence at 150 to 450 uM. It counts as functional. In outline:
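Freshly lysed spinach thylakoids (20 μg Chl) were placed on filter paper with a dot-blot apparatus and dipped in 3 mL basal electron transport medium without MV, containing compound. After 5 min dark adaptation, fluorescence was excited with 3000 μmol m-2 s-1 650 nm LED light (2 s pulse) at room temperature. Wt = (Ft−F0)/(FJ−F0), difference from control used for K-band; five replicates.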

Experiment [2] concerns the target Photosystem II protein D1 (Spinacia oleracea) (UniProt P69560). Kind of experiment: Inhibition of uncoupled photosystem II electron transport and partial reactions in Spinacia oleracea (spinach) leaves assessed as electron transport rate from water to DCPIP at 300 uM measured per mg of chlorophyll relative to untreated control. Further details: scale not given: the % may be the effect or the level left.

For experiment [3] the target is unchanged. Kind of experiment: Inhibition of uncoupled photosystem II electron transport and partial reactions in Spinacia oleracea (spinach) leaves assessed as electron transport rate from water to DCPIP at 200 uM measured per mg of chlorophyll relative to untreated control. Further details: scale not given: the % may be the effect or the level left.
For experiment [4] the target is unchanged. Kind of experiment: Inhibition of uncoupled photosystem II electron transport and partial reactions in Spinacia oleracea (spinach) leaves assessed as electron transport rate from water to DCPIP at 100 uM measured per mg of chlorophyll relative to untreated control. Details: scale not given: the % may be the effect or the level left.
For experiment [5] the target is unchanged. Description: Inhibition of uncoupled photosystem II electron transport and partial reactions in Spinacia oleracea (spinach) leaves assessed as electron transport rate from water to SiMo at 200 uM measured per mg of chlorophyll relative to untreated control. Further details: scale not given: the % may be the effect or the level left. In short, it runs like this:
(§1)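 Uncoupled partial PSII reaction from water to silicomolybdate, run in the PSII medium (sorbitol, KCl, MgCl2, KCN, 15 mM tricine-KOH pH 8.0, 6 mM NH4Cl, 20 μg Chl/mL, 1 min light). DCBQ/DBMIB were replaced by 200 μM SiMo plus 10 μM DCMU. Rates are in μequiv e-/h mg Chl, relative to control, three replicates.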

Experiment [6] shares this target. Kind of experiment: Inhibition of uncoupled photosystem II electron transport and partial reactions in Spinacia oleracea (spinach) leaves assessed as electron transport rate from water to SiMo at 100 uM measured per mg of chlorophyll relative to untreated control. Details: scale not given: the % may be the effect or the level left. In outline: as §1
Experiment [7] shares this target. Kind of experiment: Inhibition of uncoupled photosystem II electron transport and partial reactions in Spinacia oleracea (spinach) leaves assessed as electron transport rate from water to DCBQ at 300 uM measured per mg of chlorophyll relative to untreated control. Further details: scale not given: the % may be the effect or the level left. In short, it runs like this:
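Uncoupled PSII water-to-DCBQ rate: 3 mL of 100 mM sorbitol, 10 mM KCl, 5 mM MgCl2, 0.5 mM KCN, 15 mM tricine-KOH pH 8.0, with 100 μM DCBQ, 1 μM DBMIB, 6 mM NH4Cl and chloroplasts at 20 μg Chl/mL, illuminated 1 min. Rates are in μequiv e-/h mg Chl, percent of control, three replicates.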

Experiment [8] has the same target. Kind of experiment: Inhibition of uncoupled photosystem II electron transport and partial reactions in Spinacia oleracea (spinach) leaves assessed as electron transport rate from water to DCPIP at 50 uM measured per mg of chlorophyll relative to untreated control. Details: scale not given: the % may be the effect or the level left.
The test system of experiment [9] is Spinacia oleracea. Kind of experiment: Increase in Magnesium-transporting ATPase activity in Spinacia oleracea (spinach) leaves chloroplasts thylakoids at 200 uM. In outline: (§2)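 Spinach chloroplasts were isolated in 350 mM sorbitol, 5 mM ascorbate, 20 mM MES pH 6.5, centrifuged at 3000g for 60 s, washed, and resuspended in 35 mM HEPES pH 7.6. Light-triggered Mg2+-ATPase activity of thylakoid membranes was measured as released inorganic phosphate. Ammonium chloride served as positive control.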

Experiment [10] has as its system Spinacia oleracea. Description: Increase in Magnesium-transporting ATPase activity in Spinacia oleracea (spinach) leaves chloroplasts thylakoids at 300 uM. In outline: as §2
For experiment [11], the system named is Physalis ixocarpa. Kind of experiment: Inhibition of photosynthetic efficiency in Physalis ixocarpa intact leaves assessed as reduction in PI(abs) level at 100 uM measured 72 hr post compound application. Format: functional. In short, it runs like this: (§3)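 P. ixocarpa plants sprayed 15 days after emergence (greenhouse, 25-30 °C; 20 mM DMSO stock diluted into 0.05% Tween-20; vehicle-sprayed controls). Leaves dark-adapted 15 min, then excited with 650 nm red LED light at 3000 μmol photons m-2 s-1. Chl a OJIP transients recorded with a Handy PEA at room temperature. PI(abs) is normalized to control; K-, J- and I-bands come from variable fluorescence difference curves; five replicates.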

The test system of experiment [12] is Physalis ixocarpa. Description: Inhibition of photosynthetic efficiency in Physalis ixocarpa intact leaves assessed as reduction in PI(abs) level at 100 uM measured 48 hr post compound application. It counts as functional. In short, it runs like this:
as §3

The subject of experiment [13] is Physalis ixocarpa. Description: Inhibition of photosynthetic efficiency in Physalis ixocarpa intact leaves assessed as effect on OJIP transients at 100 uM measured 24 hr post compound application. It counts as functional, organism-based. In short, it runs like this: as §3

Active and inactive are the calls of the source. No cut-off for these calls is given here.

By inhibition is commonly meant the drop in the measured response relative to a control, in per cent. With `C[C@H]1C(=O)CC[C@@H]2[C@]1(C)CC[C@H]1[C@@]2(C)CC[C@@]2(C)[C@@H]3CC(C)(C)CC[C@]3(CO)CC[C@]12C` [CANOPHYLLOL], the figures for the inhibition at 100 µM in the experiment with Lolium perenne, with Physalis ixocarpa [11] and in the experiment with Physalis ixocarpa [12] were 50%, 25% and 10%, respectively. Further, the outcome in the experiment with Spinacia oleracea [1] was Active. Moreover, the Activity in [2] was determined as 100%; in [3], 95%; in [4], 108%; in experiment [5], 10%; in experiment [6], 20%; in experiment [7] it was 44%. Also, the Activity in experiment [8] was determined as 105%; with Spinacia oleracea [9] it was 116%; with Spinacia oleracea [10] it was 126%. The inhibition entry with Physalis ixocarpa [13] was “inactive”.

These data come from ChEMBL document CHEMBL3046214, “Friedelane triterpenes from Celastrus vulcanicola as photosynthetic inhibitors” (J Agric Food Chem, 2010).
